Bioassay records (PubChem BioAssay)
Compounds with a hit are over-represented: about 1.6% of the library has one in this group of screens.
RBBP9 inhibitor – blocks human serine hydrolase RBBP9. 0.2% of 220,000 active. AID 1515. O75884. recombinant RBBP9, FP-Rh probe fluorescence polarization. inhibition, % at 7.94 µM;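 active = inhibition above the campaign mean of all tested compounds plus 3 SD, cut at about 14% in these data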;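 note: plate controls were DMSO wells with RBBP9 for no effect and wells lacking RBBP9 protein for full effect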
Target sequence (O75884 whole entry, looked up): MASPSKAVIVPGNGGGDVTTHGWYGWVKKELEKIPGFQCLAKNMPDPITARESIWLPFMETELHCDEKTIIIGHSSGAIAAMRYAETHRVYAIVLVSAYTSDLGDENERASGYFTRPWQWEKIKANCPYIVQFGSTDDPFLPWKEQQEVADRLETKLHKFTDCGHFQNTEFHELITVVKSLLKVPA
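Assay system: recombinant human RBBP9; Reagent: Serine-hydrolase probe FP-Rh, 375 nM pre-mixing; Doses: 7.94 µM single dose, 0.794% DMSO; Incubation: 30 min then 45 min, 25 °C; Detection: fluorescence polarization (mP), excitation 525 nm, emission 598 nm; Evaluation: percent inhibition from mP, scaled between DMSO and no-protein wells.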
14-3-3 Bad PPI – disrupts binding of bovine 14-3-3 zeta to phospho-Bad peptide; P63103; TR-FRET 14-3-3zeta/Dy647-pBad peptide displacement, 1 h; inhibition, % at 21.7 µM; 0.71% of 220,000 active; AID 781;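 active = inhibition above about 70%, limit read from the data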;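 note: 0% = full 14-3-3 plus peptide FRET controls and 100% = background without 14-3-3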
Target sequence (P63103 whole entry, looked up): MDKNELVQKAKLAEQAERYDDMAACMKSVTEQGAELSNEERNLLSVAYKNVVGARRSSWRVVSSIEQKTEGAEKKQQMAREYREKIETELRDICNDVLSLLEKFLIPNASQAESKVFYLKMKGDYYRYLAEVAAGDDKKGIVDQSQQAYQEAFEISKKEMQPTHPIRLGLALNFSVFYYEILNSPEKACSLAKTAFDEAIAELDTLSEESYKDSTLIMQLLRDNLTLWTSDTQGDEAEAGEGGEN
EBV gp42 inh – inhibitors of Epstein-Barr virus glycoprotein 42; Fluorescence polarization binding assay, mP read-out; inhibition, % (tested at 21.74 µM); 0.42% of 220,000 active
Target sequence (Q1HVG2 whole entry, looked up): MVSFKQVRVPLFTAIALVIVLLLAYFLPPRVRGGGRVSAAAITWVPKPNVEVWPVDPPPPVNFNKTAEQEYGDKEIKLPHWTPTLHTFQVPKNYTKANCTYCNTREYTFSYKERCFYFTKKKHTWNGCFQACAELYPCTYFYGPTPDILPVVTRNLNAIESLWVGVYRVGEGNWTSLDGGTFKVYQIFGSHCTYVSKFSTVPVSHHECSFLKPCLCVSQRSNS
eIF4E-4G inh – eIF4E/eIF4G interaction inhibition in translation initiation; P63073+Q04637; TR-FRET eIF4E-eIF4GI(517-606) binding, 2 h; inhibition, % at 21.7 µM; 0.37% of 220,000 active;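 active = inhibition above about 30%, limit read from the data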;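 note: 0% = full FRET control wells and 100% = background wells lacking eIF4GI fragment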
PKD1 kinase inh – blocks activity of human protein kinase D1. PKD1 kinase fluorescence polarization assay. inhibition, % (test concentration not listed). 0.056% of 200,000 active. AID 797
The depositor's hits bear a star; x = no result given; ! = not confirmed by another sample; [ ] = another dose, or the depositor's remark. Cut-off read from the data, not from the text of the source, unless noted: active = inhibition above about 50%; inactive = the rest.

SMILES	RBBP9 inhibitor	14-3-3 Bad PPI	EBV gp42 inh	eIF4E-4G inh	PKD1 kinase inh
CC(Sc1ncnc2sccc12)C(=O)Nc1ccc(C(N)=O)cc1 (stereo unspecified)	-1.9	-5.9	-32.2	-1.3	3.3
Cc1cccc(OCC(=O)N(C)CCc2ccccn2)c1	-3.6	71.2*	-12.9	4.1	-0.7
COC(=O)c1cc(N2CCN(C)CC2)nc2ccccc12	-4.3	4.7	82.3*	0.5	-8.8
O=C1OC(c2ccccc2)/C(=C(/O)c2ccc(Cl)cc2)C1=O (stereo unspecified)	-2.0	71.1*	-17.1	-1.1	3.7
Cc1cccc(CN(C)CCc2ccccn2)c1	-7.8	44.8	-26.8	-2.4	-3.5
COc1ccc(-c2nnc(SCC(=O)c3cc(C)n(Cc4cccs4)c3C)o2)cc1	-11.4	74.7*	15.3	-21.9	3.6
CCC(C)(C)NC(=O)C(c1ccc(C)cc1)N(CCN1CCOCC1)C(=O)CNC(=O)c1cccs1 (stereo unspecified)	-11.7	-12.8	-15.5	2.1	-5.1
CCOc1ccc(CN2CCC(C(=O)N3CCN(c4ccccc4F)CC3)CC2)cc1OC	2.7	73.7*	-0.7	7.9	2.7
O=C(CN1CCc2ccccc2C1)NC1CCCC1	-5.2	-8.4	-4.7	4.2	-2.1
CC(C)(C)c1ccc(C2CC2C(=O)N/N=C\c2cc3ccccc3nc2Cl)cc1 (stereo unspecified)	-11.4	84.0*[fluorescence artefact?]	0.6	-2.6	-0.7
Oc1c(Cl)cc(Cl)cc1CNn1cnnc1	-2.9	-2.6	-2.3	0.6	-4.3
Cc1cc(C(=O)Nc2ccccc2)oc1C	-6.8	-3.6	-5.1	-10.1	-0.6
CCCCCCCCCCCCS(=O)(=O)CCC(=O)O	-6.5	6.2	-12.2	5.9	x
CC(=O)Nc1cccc(C2=CC(c3ccco3)n3ncnc3N2)c1 (stereo unspecified)	-3.8	-26.2	130.1*	0.6	5.7
O=[N+]([O-])c1cccc(-c2ccc(/C=N/n3c(-c4ccccc4)n[nH]c3=S)o2)c1	-3.6	51.2	-28.5	75.2*[fluorescence artefact?]	-3.4
CC1CCC(NC(=O)C(NC(=O)c2ccccc2)C(C)C)CC1 (stereo unspecified)	2.3	-2.7	-16.7	1.6	2.3
CCCn1nc(NC(=O)c2cccs2)c2cc3ccccc3nc21	-4.2	76.8*[fluorescence artefact?]	-5.5	6.7	0.8
CCCNS(=O)(=O)c1ccc2c(c1)n(C)c(=O)n2C	-0.8	83.8*	-7.4	-2.8	-0.6
CCN(CC(=O)NC)S(=O)(=O)c1ccc(Br)cc1	-7.2	-6.5	-10.9	5.8	-4.2
CC(C)N1CC=C2C(C#N)=C(N)C(C#N)(C#N)[C@H](c3ccoc3)[C@H]2C1	-1.8	-8.7	129.7*	-1.1	6.3
Oc1oc(-c2ccccc2)nc1/C=N/c1nccs1	0.1	-1.2	-25.6	2.6	-3.8
Cc1ccc(C(=O)NN2C(=O)/C(=C/c3cn(C)c4ccccc34)SC2=S)cc1	-1.8	-10.3	129.7*	-4.6	-0.2
CCOC(=O)N1CCC(NC(=O)c2ccc3c(Cl)c4c(nc3c2)CCCC4)CC1	21.8*	1.7	-17.7	2.7	-8.5
C/C(=N\NC(=O)c1cc(-c2ccncc2)nc2ccccc12)c1ccc(OC(F)F)cc1	-9.6	-1.0	4.1	-2.4	-6.9
CCNc1nc(NCC)nc(N/N=C/c2ccc(O)c(O)c2)n1	2.0	-12.8	-1.1	2.6	-8.1
SMILES	RBBP9 inhibitor	14-3-3 Bad PPI	EBV gp42 inh	eIF4E-4G inh	PKD1 kinase inh
O=C(NCc1ccc(-n2cccc2)cc1)c1cccc(F)c1	-3.4	-13.0	-16.7	3.4	-3.3
CCOc1ccc2[nH]c(=O)c(CN(CC3COCCO3)C(=O)C3CC3)cc2c1 (stereo unspecified)	-7.9	0.9	51.1*	1.1	-6.7
O=C(Cn1ccc(C(F)(F)F)n1)N/N=C/c1ccc(N2CCOCC2)cc1	-6.8	-2.3	0.8	-0.7	1.8
CCN1CC=C2C(C#N)=C(N)C(C#N)(C#N)C(c3cc(Cl)ccc3Cl)C2C1 (stereo unspecified)	3.2	27.7	72.5*	13.8	1.5
COc1cc(S(=O)(=O)NCCCN2CCOCC2)ccc1-n1cnnn1	-2.1	70.2*	-5.7	2.3	-1.2
CC1CCN(C(=O)c2ccc3c(Cl)c4c(nc3c2)CCCC4)CC1	0.8	-12.4	8.8	81.6*	-2.3
Cc1cccc(C)c1NC(=O)COC(=O)c1c2c(nc3ccccc13)/C(=C\c1ccc3c(c1)OCO3)CCC2	-1.9	-8.8	97.6*	9.0	-2.7
Cc1ccc(NC(=O)Nc2ccc(F)c(Cl)c2)cc1	-9.2	-0.1	5.7	0.5	-0.7
CCC(C)c1ccc(OCc2ccc(C(=O)OC)o2)cc1 (stereo unspecified)	-3.9	-2.9	-8.3	-3.5	x
CCCCC(=O)Nc1ccc2oc(-c3ccncc3)nc2c1	8.1	10.7	-15.3	54.9*	-3.1
CN(C)c1ccnc(-n2cccc2/C=N/OCc2cccc(F)c2)c1C#N	-0.3	79.8*	-2.7	1.8	2.3
CC1CCN(C(=O)CSc2nnc(-c3ccc(S(=O)(=O)N4CCOCC4)cc3)n2C)CC1	2.8	8.3	-21.8	-1.2	4.2
CCOc1ccc(-c2ccc(/C=C3/C(=N)N4C=CSC4=NC3=O)o2)c([N+](=O)[O-])c1	-2.1	83.8*[fluorescence artefact?]	-5.5	23.0	-13.9
O=C(Oc1ccc(-c2cnc3ccccc3n2)cc1)c1cccc([N+](=O)[O-])c1	-6.2	10.7	-11.3	-16.6	-3.1
O=C(O)c1ccc(-n2cccc2/C=C2/NC(=O)N(c3cccc(Cl)c3)C2=O)cc1	1.4	80.0*	33.4	38.4*	-2.3
Cc1c(N=C2N=C(NC(=O)c3cccs3)c3ccccc32)c(=O)n(-c2ccccc2)n1C	-0.4	-6.1	124.5*	-6.7	-0.2
CCNc1nc(-c2cc(C)n(Cc3ccco3)c2C)cs1	6.6	-16.1	-8.6	-5.5	7.1
Cc1cc(C)c(C)c(S(=O)(=O)NCCCN2CCOCC2)c1C	0.3	86.3*	-14.7	5.0	13.4
COc1cc(C(C)=O)ccc1COc1ccc(C(=O)O)cc1OC	-10.3	6.3	-2.5	-2.8	x
O=C(CSc1nnc(Cc2ccccc2)o1)N1CCCc2ccccc21	-12.8	-4.8	-3.9	-4.6	1.4
CCN(CC)c1ccc2c(c1)oc(=O)c1c(Cl)cc(=O)oc12	-4.0	0.7	53.8*	6.4	-6.0
Brc1cccc2sc(N3CCN(c4ccccc4)CC3)nc12	1.5	87.1*	-2.7	-4.0	3.6
Cc1ccc(-n2c(C)cc(/C=N/Nc3ccc([N+](=O)[O-])cn3)c2C)cc1	2.2	61.7	-54.6	34.7*[fluorescence artefact?]	-2.2
O=C(CN1CCCCC1)Nc1c2c(nc3ccccc13)N(c1ccccc1)CC2	-3.5	71.2*	-26.0	8.3	0.7
Cc1cc(-c2ccc(N3CCOCC3)cc2)nc2ccccc12	-3.7	-5.4	56.3*	1.4	7.9
COCC(=O)Nc1cc(Cl)c(OC)cc1OC	-2.2	-5.0	-3.4	20.6	5.6
Cc1ccc2cccc(Oc3ccc([N+](=O)[O-])cc3[N+](=O)[O-])c2n1	-8.4	-4.5	-8.1	6.0	3.9
